These results are taken from ChEMBL document CHEMBL1127746, “Alpha-spirocyclopentyl- and alpha-spirocyclopropyl-gamma-butyrolactones: conformationally constrained derivatives of anticonvulsant and convulsant alpha,alpha-disubstituted gamma-butyrolactones” (J Med Chem, 1994).

One may read the IC50 as the midpoint of a concentration-inhibition curve. The low end stands for greater potency in that assay, the high end for weaker potency in that assay. As a reminder, the Kd is the constant that tells how readily two partners part at equilibrium. Higher therefore signals lower affinity. What is called ED50 is the midpoint of the dose-response relation. Read a high ED50 as a need for a large dose.

In data set [1] the target is GABA-A receptor; anion channel. Briefly: Displacement of 35[S]-TBPS from picrotoxinin (GABA-A) receptor of rat neuronal membranes. It counts as cell membranes, Membrane. The gist of the method: (§1)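 Female Sprague-Dawley rat cerebral cortex membranes, washed and held in 50 mM Tris-citrate pH 7.5. 2 nM 35[S]-TBPS in NaBr with test compound, triplicate, 90 min at 25 °C. Filtration and scintillation counting; nonspecific binding with 10 μM TBPS or 100 μM picrotoxinin. IC50 by logistic fit of at least five concentrations; two or three experiments.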

Data set [2] addresses T1, GABA-A receptor; anion channel (Rattus norvegicus) (UniProt O09028+P15431+P18506+P18508+P19969+P20236+P23574+P23576+P28471+P28473+P30191+P62813+P63079+P63138+Q91ZM7+Q9ES14). Nature of the data set: Maximum Binding affinity for picrotoxinin (GABA-A) receptor of rat cerebral cortex. It counts as tissue-based. The gist of the method:
(§2)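 Saturation binding on rat cerebral cortex membranes in 50 mM Tris-citrate using 1-300 nM 35[S]-TBPS with test compound near its IC50, triplicate, 90 min at 25 °C. Filtration and scintillation counting. Kd and Bmax from Scatchard analysis; two or three experiments.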

Data set [3] deals with GABA-A receptor; anion channel. Nature of the data set: Dissociation constant from displacement of 35[S]-TBPS binding from picrotoxinin (GABA-A) receptor of rat cerebral cortex. It counts as tissue-based. The gist of the method:
as §2

Data set [4] deals with T1, GABA-A receptor; anion channel (Rattus norvegicus). Nature of the data set: Percent response relative to current produced by 10 uM GABA in rat hippocampal cells. The settings on record: Hippocampus. It counts as functional, cell-based.
For data set [5] the target is unchanged. Nature of the data set: Percent response relative to current produced by 1 uM GABA in rat hippocampal cells. It counts as functional, cell-based. To be noted: Hippocampus. A digest of the protocol: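 Whole-cell patch clamp of hippocampal neurons cultured from 1-day-old female Sprague-Dawley pups, 10-21 days in culture, held at -30 mV, CsCl-based pipette solution. 1 μM GABA with compound (10 mM or 1 mM) applied 2 s. Current expressed relative to the mean of GABA controls before and after; only ±10% recovery kept; mean ± SEM.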

Data set [6] in a line: […] dose at which 50% of the mice have clonic convulsions. To be noted: mouse, in vivo; read-out: CD50 (the source's name). The gist of the method: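 Female CF-1 mice, 6-8 weeks old; test compound in 30% PEG given ip at 5-10 mice/dose. Animals observed 30 min for clonic seizures after injection. CD50 derived by log10 probit analysis from the number of animals with clonic seizures.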

In a further data set the test system is Mus musculus. Briefly: Effective dose at which 50% of the mice were protected from clonic seizures induced by pentylenetetrazole (85 mg/kg). It counts as functional. The gist of the method: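 Female CF-1 mice, 6-8 weeks old, dosed ip with test compound in 30% PEG (5-10 mice/dose). Non-convulsant compounds then challenged with PTZ 85 mg/kg given as 0.85% solution in 0.9% NaCl. Mice observed 30 min for seizures.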

Data set [7] is described as follows: Toxic dose at which 50% of the mice failed the rotarod neurotoxicity test. It counts as toxicity. The settings on record: mouse, in vivo. A digest of the protocol: (§3)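 Female CF-1 mice (6-8 weeks) given test compound ip in 30% PEG, 5-10 mice/dose. Neurotoxicity scored as failure on the rotorod test. TD50 derived by log10 probit analysis of dose-response data.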
On the technique in general: The rotarod test checks motor coordination on a turning rod.

Data set [8] deals with T1, GABA-A receptor; anion channel (Rattus norvegicus). Briefly: Percent response relative to current produced by 1 uM GABA in rat hippocampal cells. To be noted: Hippocampus.
The nature of data set [9]: Dose at which 50% of the mice failed the rotarod neurotoxicity test. The settings on record: mouse, in vivo. A digest of the protocol: as §3
The target of data set [10] is GABA-A receptor; anion channel. Briefly: Inhibition of 35[S]-TBPS binding to GABA-A (picrotoxin) receptor of rat neuronal membranes. It counts as cell membranes, Membrane. The gist of the method: as §1

On to `CCC1(C)CCOC1=O` (stereo not drawn), for which the IC50 in [1] amounted to 2280 nM. Further, in data set [2], the Bmax (pM (mg of protein)-1) is 1.27. The same compound yielded a Kd in [3] of 80.7 nM. Further, the Response in data set [4] came out at 170%.

The compound `CCC1(C(C)(C)C)CCOC1=O` (stereo not drawn) had an IC50 in [1] of 310 nM. In addition, the Response in data set [5] is 47%. In addition, the TD50 in [6] was determined as 133 mg/kg. The same compound displayed a Bmax (pM (mg of protein)-1) in data set [2] of 1.54. This compound also yielded a Kd in data set [3] of 46.8 nM.

In the case of `C[C@@H]1CC12CCOC2=O` (stereo partly drawn), the 50% inhibitory concentration (IC50) in data set [1] stood at 3410 nM. In addition, the Bmax (pM (mg of protein)-1) in data set [2] was 1.14. For the same compound, the median effective dose (ED50) with Mus musculus was 259 mg/kg. Besides, in data set [3], the Kd turned out to be 40.4 nM. Also, the Response in data set [4] came out at 48%. In data set [7], this compound yielded a TD50 greater than 500 mg/kg.

As for `CCC1(C(C)C)CCOC1=O` (stereo not drawn), the IC50 in [1] was found to be 240 nM. In data set [2], this compound came in with a Bmax (pM (mg of protein)-1) of 1.5. For the same compound, in the data set on Mus musculus, the ED50 turned out to be 169 mg/kg. Besides, the Kd in data set [3] is 35.2 nM. For the same compound, the Response in data set [4] was found to be 222%. The TD50 in data set [7] is greater than 300 mg/kg.

`CC1(C)CCCC12CCOC2=O` (stereo not drawn) registered an IC50 in [1] of 360 nM. In data set [2], this compound came in with a Bmax (pM (mg of protein)-1) of 1. Moreover, the affinity in data set [3], expressed as Kd, was 41.8 nM. In addition, the Response in data set [4] came to 327%. For the same compound, the TD50 in [7] amounted to 10 mg/kg.

`O=C1OCCC12CCCC2` came in with an IC50 in data set [1] of 810 nM. In addition, in data set [2], the Bmax (pM (mg of protein)-1) worked out at 1.04. The Response in data set [8] was 220%. Besides, it took a dose of 385 mg/kg to reach the 50% effect level in the data set on Mus musculus (ED50). The same compound returned a Kd in data set [3] of 48.8 nM.

In data set [1], `CCC1(CC)CCOC1=O` came in with an IC50 of 750 nM. The same compound came in with a Bmax (pM (mg of protein)-1) in [2] of 1.51. In data set [3], binding was put at a Kd of 37.2 nM. In data set [4], this compound yielded a Response of 301%.

In data set [1], `C[C@H]1CC[C@H](C)C12CCOC2=O` registered an IC50 of 200 nM. Also, in [5], the Response stood at 80%. In addition, in [6], the TD50 stood at 198 mg/kg. In addition, in [2], the Bmax (pM (mg of protein)-1) was 1.04. The compound further came in with an equilibrium dissociation constant (Kd) in data set [3] of 35.6 nM.

With `CC1(C)CC12CCOC2=O` (stereo not drawn), the IC50 in [1] was 1140 nM. In data set [5], this compound displayed a Response of 247%. In [2], this compound showed a Bmax (pM (mg of protein)-1) of 0.86. Further, the ED50 in the data set with Mus musculus was 221 mg/kg. The affinity in [3], expressed as Kd, was 35.4 nM. Also, the TD50 in data set [9] worked out at 254 mg/kg.

For the compound `C[C@H]1CC12CCOC2=O` (stereo partly drawn), in data set [1], the IC50 was 7170 nM. In addition, the Bmax (pM (mg of protein)-1) in [2] was 1.27. Further, the 50% effect level with Mus musculus (ED50) was put at a dose of 210 mg/kg. Also, in [3], binding was put at a Kd of 44.1 nM. For the same compound, in data set [4], the Response came out at 149%. This compound also gave a TD50 in [7] greater than 300 mg/kg.

`CC(C)C1(C(C)C)CCOC1=O` had an IC50 in data set [1] of 220 nM. Besides, in data set [6], the TD50 amounted to 137 mg/kg. Also, the Bmax (pM (mg of protein)-1) in [2] stood at 1.49. Further, the Kd in [3] amounted to 33.4 nM. In addition, the Response in data set [4] was 328%.

Take `O=C1OCCC12CC2`: the Response in data set [4] is 62%. For the same compound, the TD50 in [7] is greater than 500 mg/kg. Also, the IC50 in data set [10] was greater than 10000 nM.

The compound `CC1CCCC12CCOC2=O` (stereo not drawn) had an IC50 in data set [1] of 680 nM. Further, the Bmax (pM (mg of protein)-1) in data set [2] was 0.93. Binding in data set [3] was put at a Kd of 39.5 nM. This compound also showed a Response in data set [4] of 252%. The compound also gave a TD50 in data set [7] greater than 500 mg/kg.

On to `CC1(C)CCOC1=O`, for which the median effective dose (ED50) in the data set on Mus musculus was greater than 500 mg/kg. The compound further registered a Response in data set [4] of 41%. This compound also had a TD50 in [7] greater than 500 mg/kg. In [10], this compound came in with an IC50 of 9200 nM.

`C[C@@H]1CC[C@H](C)C12CCOC2=O` (stereo partly drawn) registered an IC50 in data set [1] of 780 nM. This compound had a Bmax (pM (mg of protein)-1) in data set [2] of 0.54. Also, in data set [3], the affinity, expressed as Kd, was 38.5 nM. Moreover, the TD50 in data set [9] was greater than 500 mg/kg. The Response in [4] was 198%.

As for `CC(C)C1(C)CCOC1=O` (stereo not drawn), the IC50 in data set [1] was found to be 740 nM. Besides, the Response in [5] turned out to be 116%. The Bmax (pM (mg of protein)-1) in data set [2] amounted to 0.99. The Kd in data set [3] amounted to 47 nM.
